Tests used:
Assay type in all cases: functional
Rattus norvegicus [1] = species on record: Rattus norvegicus; experiment: Hypolipidemic activity expressed as percentage decrease in triglyceride in rat, at dosage of 50 mg for 7 days
Procedure, shortened: (§1)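 Male Sprague-Dawley rats, 4 weeks old, kept on CE-2 chow for at least 1 week, then grouped (generally five per group). Compound was mixed into CE-2 powder and fed ad libitum for the stated period; controls received plain CE-2 powder. Diet level is given as mg/100 g (mg%), about equal to mg/kg/day. Total serum triglyceride was measured by the Ryan and Rasho method and reported as percent depression versus control group mean. Significance was p < 0.05.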

Rattus norvegicus [2] = species on record: Rattus norvegicus; experiment: Tested for the hypolipidemic activity, expressed as percent decrease in serum cholesterol in rat, at dosage of 50 mg for 7 days
Procedure, shortened: as §1, with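 “cholesterol” for “triglyceride”, “Zak et al.” for “Ryan and Rasho”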

Rattus norvegicus [3] = species on record: Rattus norvegicus; experiment: Hypolipidemic activity, expressed as percent decrease in serum cholesterol in rat, at dosage of 100 mg for 7 days by Zak et al method
Procedure, shortened: as §1, with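 “cholesterol” for “triglyceride”, “Zak et al.” for “Ryan and Rasho”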

Rattus norvegicus [4] = experiment: In vivo hypolipidemic activity, expressed as percent decrease in Triglyceride in rat, at dosage of 100 mg for 7 days.; procedure, shortened: as §1

SMILES | Decrease (Rattus norvegicus [1]) [%] | Decrease (Rattus norvegicus [2]) [%] | Decrease (Rattus norvegicus [3]) [%] | Decrease (Rattus norvegicus [4]) [%]
CCCCCCCCCCCCCCOc1ccc(/C=C(\C)C(=O)OCC(COC(=O)c2cccnc2)OC(=O)c2cccnc2)cc1 (stereo unspecified) | 17 | 7 |  | 
CCCCCCCCCCCCCCOc1cccc(/C=C(\C)C(=O)O)c1 | -11 | -1 |  | 
CCCCCCCCCCCCCCOc1ccc(/C(C)=C/C(=O)O)cc1 | 41 | 5 |  | 
CCCCCCCCCCCCOc1ccc(/C=C/C(=O)OCCCl)cc1 | 46 | 16 |  | 
CCCCCCCCOc1ccc(/C=C/C(=O)OCCCl)cc1 |  |  | 5 | 
CCCCCCCCCCCCCCCCCCOc1ccc(/C=C/C(=O)O)cc1 | 9 | 0 |  | 
CCCCCCCCCCCCOc1ccc(/C=C(\C)C(=O)OCC2COC(C)(C)O2)cc1 (stereo unspecified) | 41 | 16 |  | 
CCCCCCCCCCCCCCOc1ccc(/C=C/C(=O)O)cc1 | 0 | 7 |  | 
CCCCCCCCOc1ccc(/C=C/C(=O)OCCOC(=O)/C=C/c2ccc(OCCCCCCCC)cc2)cc1 | 9 | 4 |  | 
CCCCCCCCCCCCCCOc1ccc(/C=C/C(=O)OCCO)cc1 | 24 | 10 |  | 
CCCCCCCCCCCCOc1ccc(/C=C(\C)C(=O)OCc2cccnc2)cc1 | 60 | 24 |  | 
CCCCCCCCCCCCCCOc1ccc(/C=C(\C)C(=O)OCC2COC(C)(C)O2)cc1 (stereo unspecified) | 2 | 9 |  | 
C/C(=C\c1ccc(-c2ccc(Cl)cc2)cc1)C(=O)OCC(O)CO (stereo unspecified) | 18 | 11 |  | 
CCCCCCCCCCCCCOc1ccc(/C=C(\C)C(=O)O)cc1 | -4 | 13 |  | 
CCCCCCCCCCCCOc1ccc(/C=C/C(=O)OCC(O)CO)cc1 (stereo unspecified) | 38 | 17 |  | 
CCCCCCCCCCCCOc1ccc(/C=C/C(=O)O)cc1 | 52 | 15 |  | 
CCCCCCCCCCCCCCCCOc1ccc(/C=C/C(=O)OCCBr)cc1 |  |  | 7 | 6
CCCCCCCCCCCCCCCCCCOc1ccc(/C=C/C(=O)OCCCCl)cc1 | 3 | 9 |  | 
CCCCCCCCCCOc1ccc(/C=C(\C)C(=O)OCC(O)CO)cc1 (stereo unspecified) | 52 | 10 |  | 
CCCCCCCCCCCCCOc1ccc(/C=C(\C)C(=O)OCC(O)CO)cc1 (stereo unspecified) | 53 | 30 |  | 

SMILES | Decrease (Rattus norvegicus [1]) [%] | Decrease (Rattus norvegicus [2]) [%] | Decrease (Rattus norvegicus [3]) [%] | Decrease (Rattus norvegicus [4]) [%]
COc1ccc(/C=C/C(=O)OCCCl)cc1 |  |  | 0 | 
CCCCCCCCCCCCCCOc1ccc(/C=C(\C)C(=O)OC)cc1 | 44 | 10 |  | 
CCCCCCCCCCOc1ccc(/C=C/C(=O)O)cc1 | 18 | 9 |  | 
CCCCCCCCCCCCCCOc1ccc(/C=C(\C)C(=O)OCC(O)COC(=O)c2cccnc2)cc1 (stereo unspecified) | 33 | 4 |  | 
CCCCCCCCCCCCOc1ccc(/C=C(\C)C(=O)OCCCl)cc1 | 42 | 21 |  | 
C=C(C)C(=O)OCCOC(=O)/C=C/c1ccc(OCCCCCCCCCCCC)cc1 | 34 | 13 |  | 
C=C(C)C(=O)OCCOC(=O)/C=C/c1ccc(OCCCC)cc1 | 17 | 9 |  | 
CCCCCCCCCCCCCCCCCCOc1ccc(/C=C(\C)C(=O)OCCCCl)cc1 | 11 | 0 |  | 
CCCCCCCCCCCCCCCCCCOc1ccc(/C=C(\C)C(=O)OCCCO)cc1 | 14 | 13 |  | 
C=CC(=O)OCCOC(=O)/C=C/c1ccc(OCCCCCCCCCCCCCCCC)cc1 |  |  | 6 | 
C/C(=C\c1ccc(-c2ccccc2)cc1)C(=O)OCC(O)CO (stereo unspecified) | -17 | 16 |  | 
CCCCCCCCCCCCCCCCOC(=O)/C=C/c1ccc(OCCCCCCCCCCCCCCCC)cc1 | 27 | 11 |  | 
CCCCCCCCCCOc1ccc(/C=C/C(=O)OCC(O)CO)cc1 (stereo unspecified) | 14 | -3 |  | 
C=C(C)C(=O)OCCOC(=O)/C=C(\C)c1ccc(OCCCCCCCCCCCCCCCC)cc1 |  |  | 11 | 12
C=COC(=O)/C=C/c1ccc(OCCCCCCCC)cc1 |  |  | -6 | 
CCCCCCCCCCCCCCCCOc1ccc(/C=C(\C)C(=O)OCC2COC(C)(C)O2)cc1 (stereo unspecified) | 3 | 1 |  | 
CCCCCCCCOc1ccc(/C=C(\C)C(=O)OCC(O)CO)cc1 (stereo unspecified) | 21 | 8 |  | 
CCCCCCCCCCCCCCCCOc1ccc(/C=C/C(=O)OCC(COC(=O)CCC)OC(=O)CCC)cc1 (stereo unspecified) | 36 | 8 |  | 
CCCCCCCCCCCCCCOc1ccc(/C=C(\C)C(=O)OCCOC(=O)/C(C)=C/c2ccc(OCCCCCCCCCCCCCC)cc2)cc1 | -9 | -1 |  | 
CCCCCCCCOc1ccc(/C=C(\C)C(=O)OCc2ccccc2)cc1 | 18 | 5 |  | 

SMILES | Decrease (Rattus norvegicus [1]) [%] | Decrease (Rattus norvegicus [2]) [%] | Decrease (Rattus norvegicus [3]) [%] | Decrease (Rattus norvegicus [4]) [%]
CCCCCCCCCCCCCCCCCCOc1ccc(/C=C(\C)C(=O)OCC(O)CO)cc1 (stereo unspecified) | 3 | -1 |  | 
CCCCCCCCCCCCCCOc1ccc(/C=C(\C)C(=O)OCC(O)COC(=O)/C(C)=C/c2ccc(OCCCCCCCCCCCCCC)cc2)cc1 (stereo unspecified) | 6 | 6 |  | 
CCCCCCCCCCCCOc1ccc(/C=C(\C)C(=O)OCC(COC(=O)c2ccccc2)OC(=O)c2ccccc2)cc1 (stereo unspecified) | 47 | 3 |  | 
CCCCCCCCCCCCCCOc1ccc(/C=C(\C)C(=O)OCC(COC(C)=O)OC(C)=O)cc1 (stereo unspecified) | 41 | 4 |  | 
CCCCCCCCCCCCCCOc1ccc(/C=C/C(=O)OCC(O)CO)cc1 (stereo unspecified) | 24 | 26 |  | 
CCCCCCCCCCCCCCOc1ccc(/C=C(\C)C(=O)OC(CO)CO)cc1 | 38 | 9 |  | 
CCCCCCCCCCOc1ccc(/C=C(\C)C(=O)O)cc1 | 43 | 16 |  | 
CCCCCCCCCCCCCCOc1ccc(/C=C/C(=O)OCCCl)cc1 | -1 | 11 |  | 
CCCCCCCCOc1ccc(/C=C(\C)C(=O)O)cc1 | 8 | 10 |  | 
CCCCCCCCCCCCCCOc1ccccc1/C=C(\C)C(=O)O | 7 | -9 |  | 
CCCCCCCCCCCCCCCCOc1ccc(/C=C(\C)C(=O)Oc2ccccc2)cc1 | 46 | 12 |  | 
O=C(/C=C/c1ccc(OCc2ccccc2)cc1)OCCCl |  |  | -3 | 
CCCCCCCCCCCCCCCCCCOc1ccc(/C=C(\C)C(=O)O)cc1 | -54 | -12 |  | 
CCCCCCCCCCCCOc1ccc(/C=C(\C)C(=O)OCCS(=O)(=O)[O-])cc1.[Na+] | 63 | 27 |  | 
CCCCCCCCCCCCCCCCOc1ccc(/C=C(\C)C(=O)OCC(COC(=O)/C(C)=C/c2ccc(OCCCCCCCCCCCCCCCC)cc2)OC(=O)/C(C)=C/c2ccc(OCCCCCCCCCCCCCCCC)cc2)cc1 (stereo unspecified) | 9 | 0 |  | 
C=C(C)C(=O)OCCOC(=O)/C(C)=C/c1ccc(OCCCCCCCCCCCC)cc1 | 43 | 17 |  | 
CCCCCCCCCCCCCCOc1ccc(/C=C(\C)C(=O)OCCN(C)C)cc1.Cl | 35 | 8 |  | 
CCCCCCCCCCCCCCOc1ccc(/C=C(\C)C(=O)OCC(O)CO)cc1 (stereo in doubt; 98) | 9 | -2 |  | 

— ChEMBL document CHEMBL1121524, “Studies of hypolipidemic agents. 1. Synthesis and hypolipidemic activities of alkoxycinnamic acid derivatives” (1980)
